Measurements of several laboratories.
Lines come from different studies, so protocols differ.

CCNCCCn1c2c(c3cc(OC)c(OC)cc3c1=O)C(=O)c1cc3c(nc1-2)OCO3
IC50 (TC-71; cell growth or viability; MTS; 72 h): 122 nM

C=CC(=O)NC1CCN(c2ncc3ncnc(Nc4ccc(Oc5ccc6c(c5)ncn6C)c(C)c4)c3n2)CC1
EC50 (AU565; cell growth or viability): 20.8 nM

C=C/C=C(\C)CC[C@@H]1C[C@@H](O)CC(=O)O1
MIC (Bacillus cereus; microbial growth; broth dilution; ATCC10876): 128 µg/mL

O=C(O)c1cn(C2CC2)c2cc(N3CCNCC3)c(F)cc2c1=O
MIC (Salmonella enterica; microbial growth; ATCC13311): 4 µM

CC(=O)OCC1=C(C(=O)O)N2C(=O)[C@@H](NC(=O)Cc3cccs3)[C@H]2SC1
MIC (Salmonella enterica; microbial growth; broth dilution; TYPHIMURIUM): < 127 µg/mL

COc1cc2c3c(n(CCCN4CCOCC4)c(=O)c2cc1OC)-c1nc2c(cc1C3=O)OCO2
IC50 (RPMI-8226; cell growth or viability; MTS; 72 h): 905 nM

CC(C)C[C@@H]1NC(=O)[C@@H](N(C)C(=O)[C@H](CC2CCC2)NC(=O)[C@@H]2C[C@@H](F)CN2C(=O)C2(C(F)(F)F)CC(F)(F)C2)CCCCNC(=O)C2(CC2)NC(=O)[C@H](Cc2cc(Cl)ccc2Cl)N(C)C1=O
GI50 (NCI-H69; cell growth or viability; MTT; 5 days): 13 nM

O=C(O)c1cn(C2CC2)c2cc(N3CCNCC3)c(F)cc2c1=O
MIC (Salmonella enterica; microbial growth; broth dilution; TYPHIMURIUM): 0.03 µM
